Test results reported in publication PMC12618243 (Nature Structural & Molecular Biology, 2025).
Read-outs that look alike come from different tables or passages of the source.

How the values were obtained:
OSH6 [1] = target: T1, OSH6 (Saccharomyces cerevisiae, UniProt Q02201); assay: ITC binding of IST2 peptides to OSH6; parameters: species or system S. cerevisiae; conditions: R750A peptide, Extended Data Fig. 7l
T1 sequence (Q02201 1-448): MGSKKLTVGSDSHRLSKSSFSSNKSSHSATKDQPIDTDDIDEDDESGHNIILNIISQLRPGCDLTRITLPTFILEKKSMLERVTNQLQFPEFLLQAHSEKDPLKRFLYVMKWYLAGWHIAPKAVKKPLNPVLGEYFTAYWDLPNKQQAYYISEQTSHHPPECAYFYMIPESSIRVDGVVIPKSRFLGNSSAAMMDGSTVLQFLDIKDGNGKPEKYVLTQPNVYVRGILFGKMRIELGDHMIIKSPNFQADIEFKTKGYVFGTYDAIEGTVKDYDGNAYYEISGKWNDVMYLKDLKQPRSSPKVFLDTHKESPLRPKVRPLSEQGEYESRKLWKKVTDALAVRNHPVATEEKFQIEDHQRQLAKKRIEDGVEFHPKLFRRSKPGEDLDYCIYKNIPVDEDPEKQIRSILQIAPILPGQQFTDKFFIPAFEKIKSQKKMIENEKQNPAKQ

OSH6 [2] = target: T1, OSH6; assay: Pulldown of OSH6 by GST-tagged IST2 peptides; format: binding, S. cerevisiae
Summary of the method: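 GST-tagged IST2 peptides (OSH6-binding epitope, varying length) expressed in E. coli BL21 (0.3 mM IPTG at OD600 0.8, 25 °C, 2.5 h). Coated beads incubated with 5 µM (final) OSH6 plus BSA, 1 h, 4 °C. Beads washed without BSA, taken into SDS sample buffer.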

cryo-EM structure [3] = target: the molecule itself; assay: cryo-EM structure
MSP2N2 = assay: SEC of OSH6 with scaffold protein MSP2N2 in absence of lipids; format: binding; conditions: no lipids, 1.2× molar excess MSP2N2, 30 min, performed once
cryo-EM structure [4] = target: the molecule itself; assay: cryo-EM structure; remark: listed apart in the source
[5] = test system: S. cerevisiae ist2;psd1-KO strain (AWY327); assay: Yeast complementation; format: cell-based; conditions: 2% galactose, 30 °C, 3–4 days
OSH6 [6] = target: T1, OSH6; assay: SEC coelution of IST2fl and OSH6; format: binding, S. cerevisiae
[7] = cited from earlier work
[8] = target: T2, OSH6 purified from E. coli (S. cerevisiae, UniProt Q02201 1-448); assay: pull-down
T2 sequence: T1 sequence (Q02201 1-448)

Substitution of R750 to alanine: peptide encompassing residues 732-761 of IST2 carrying the mutation R750A (ITC) (VAGATLPETIPTSKNYYLAFDEDGKSIRDA; UniProt P38250 732-761, looked up, fragment R750A)
Binding to OSH6 by ITC (in words) (OSH6 [1]): severely compromise binding to OSH6
OSH6 interaction in pulldown (in words) (OSH6 [2]): severely compromise binding to OSH6

B1: IST2 containing residues 1-716 (domain or fragment)
chain: MSQTITSLDPNCVIVFNKTSSANEKSLNVEFKRLNIHSIIEPGHDLQTSYAFIRIHQDNAKPLFSFLQNLDFIESIIPYHDTELSDDLHKLISISKSKILEAPKQYELYNLSNLTNNPKQSLYFAFLQNYIKWLIPFSFFGLSIRFLSNFTYEFNSTYSLFAILWTLSFTAFWLYKYEPFWSDRLSKYSSFSTIEFLQDKQKAQKKASSVIMLKKCCFIPVALLFGAILLSFQLYCFALEIFIKQIYNGPMISILSFLPTILICTFTPVLTVIYNKYFVEPMTKWENHSSVVNAKKSKEAKNFVIIFLSSYVPLLITLFLYLPMGHLLTAEIRTKVFNAFSILARLPTHDSDFIIDTKRYEDQFFYFIVINQLIQFSMENFVPSLVSIAQQKINGPNPNFVKAESEIGKAQLSSSDMKIWSKVKSYQTDPWGATFDLDANFKKLLLQFGYLVMFSTIWPLAPFICLIVNLIVYQVDLRKAVLYSKPEYFPFPIYDKPSSVSNTQKLTVGLWNSVLVMFSILGCVITATLTYMYQSCNIPGVGAHTSIHTNKAWYLANPINHSWINIVLYAVFIEHVSVAIFFLFSSILKSSHDDVANGIVPKHVVNVQNPPKQEVFEKIPSPEFNSNNEKELVQRKGSANEKLHQELGEKQPASSANGYEAHAATHANNDPSSLSSASSPSLSSSSSSSKTGVVKAVDNDTAGSAGKKPLATESTE
stoichiometry N (cryo-EM structure [3]): 2

B2: OSH6: soluble lipid transfer protein, PS–PtdIns4P exchanger of S. cerevisiae (protein)
chain: T1 sequence (Q02201 1-448)
modifications: left off: GST, N-terminal, cleaved
Interaction with isolated scaffold protein (in words) (MSP2N2): nor did we detect interactions with the isolated scaffold protein

B3: full-length IST2 (natural protein)
chain: MSQTITSLDPNCVIVFNKTSSANEKSLNVEFKRLNIHSIIEPGHDLQTSYAFIRIHQDNAKPLFSFLQNLDFIESIIPYHDTELSDDLHKLISISKSKILEAPKQYELYNLSNLTNNPKQSLYFAFLQNYIKWLIPFSFFGLSIRFLSNFTYEFNSTYSLFAILWTLSFTAFWLYKYEPFWSDRLSKYSSFSTIEFLQDKQKAQKKASSVIMLKKCCFIPVALLFGAILLSFQLYCFALEIFIKQIYNGPMISILSFLPTILICTFTPVLTVIYNKYFVEPMTKWENHSSVVNAKKSKEAKNFVIIFLSSYVPLLITLFLYLPMGHLLTAEIRTKVFNAFSILARLPTHDSDFIIDTKRYEDQFFYFIVINQLIQFSMENFVPSLVSIAQQKINGPNPNFVKAESEIGKAQLSSSDMKIWSKVKSYQTDPWGATFDLDANFKKLLLQFGYLVMFSTIWPLAPFICLIVNLIVYQVDLRKAVLYSKPEYFPFPIYDKPSSVSNTQKLTVGLWNSVLVMFSILGCVITATLTYMYQSCNIPGVGAHTSIHTNKAWYLANPINHSWINIVLYAVFIEHVSVAIFFLFSSILKSSHDDVANGIVPKHVVNVQNPPKQEVFEKIPSPEFNSNNEKELVQRKGSANEKLHQELGEKQPASSANGYEAHAATHANNDPSSLSSASSPSLSSSSSSSKTGVVKAVDNDTAGSAGKKPLATESTEKRNSLVKVPTVGSYGVAGATLPETIPTSKNYYLRFDEDGKSIRDAKSSAESSNATNNNTLGTESKLLPDGDAVDALSRKIDQIPKIAVTGGENNENTQAKDDAATKTPLIKDANIKPVVNAAVNDNQSKVSVATEQTKKTEVSTKNGPSRSISTKETKDSARPSNNNTTTTTTTDATQPHHHHHHHRHRDAGVKNVTNNSKTTESSSSSSAAKEKPKHKKGLLHKLKKKL
stoichiometry N (cryo-EM structure [4]): 2

B4: IST2: full-length wild-type IST2, 946 residues, S. cerevisiae (protein)
chain: B3 chain
modifications: left off: SBP, N-terminal, state not stated | myc, N-terminal, state not stated
Growth complementation (in words) [5]: growth deficit can be alleviated
Coelution as a complex on SEC (in words) (OSH6 [6]): coelute as a complex on size-exclusion chromatography
Scrambling activity, previous publication (in words) [7]: refuting scrambling activity

VAGATLPETIPTSKNYYLRFDEDGKSIR [GST fusion of the IST2 peptide encompassing residues 732-759]
binding result [8]: binds
